Most compounds without a hit are left out; they make up all but 1.7% or so of the library.
SR-BI DiI inh = blocks mouse SR-BI lipid uptake from DiI-HDL | inhibition, % at 12.5 µM | ldlA[mSR-BI] CHO cells, DiI-HDL uptake fluorescence, 3 h | 320,000 tested, 0.96% active;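 active means mean replicate inhibition of at least 70% and a set share of replicates each scoring 70 or more; inconclusive means meets just one of the two criteria; inactive means fails both criteria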;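 further: 0% = median of neutral control wells and 100% = median of positive control wells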
Target sequence (Q61009 whole entry, looked up): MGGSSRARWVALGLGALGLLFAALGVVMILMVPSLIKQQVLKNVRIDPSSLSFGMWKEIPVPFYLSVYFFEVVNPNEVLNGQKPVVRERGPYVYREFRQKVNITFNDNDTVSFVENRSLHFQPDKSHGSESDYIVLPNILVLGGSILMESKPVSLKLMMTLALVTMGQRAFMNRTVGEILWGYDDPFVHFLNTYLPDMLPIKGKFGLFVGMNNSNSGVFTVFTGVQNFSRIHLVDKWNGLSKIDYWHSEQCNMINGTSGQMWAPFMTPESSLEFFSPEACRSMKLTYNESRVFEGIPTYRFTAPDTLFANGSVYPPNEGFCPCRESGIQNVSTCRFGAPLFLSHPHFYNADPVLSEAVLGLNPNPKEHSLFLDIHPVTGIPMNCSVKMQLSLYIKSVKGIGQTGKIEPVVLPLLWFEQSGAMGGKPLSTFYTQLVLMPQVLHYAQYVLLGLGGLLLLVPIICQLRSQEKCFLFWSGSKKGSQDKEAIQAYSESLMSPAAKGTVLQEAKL
Vif imaging = HIV Vif inhibition | inhibition, % at 7.49 µM | AID 602346 | 340,000 tested, 0.35% active | HEK293T cells, Vif self-association by quenched fluorescence, imaging, 24 h; in the data active means inhibition above about 50%, passing the limit was not always enough; inconclusive means no clear call, values can overlap the other calls; inactive means below about 31%
C2C12 statin = protects C2C12 myotubes from simvastatin toxicity | ATP luminescence, 48 h; scaled: DMSO 0, geranylgeraniol control 100 | rescue of ATP level, % at 7.49 µM | 330,000 tested, 0.78% active | AID 602340;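 active means mean ATP rescue above about 67%, or every replicate alone reaching that limit, limit read from the data, passing the limit was not always enough; inconclusive means no clear call, values can overlap the other calls; inactive means mean under the limit and some replicate under it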;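 further: myotubes were challenged with 10 µM simvastatin during compound exposure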
SR-BI DiI-HDL act = activators of SR-BI mediated HDL lipid uptake | CHO ldlA[mSR-BI] cells, DiI-HDL uptake fluorescence, 3 h; 100 = double the neutral-control signal | activation, % at 12.5 µM | 320,000 tested, 0.096% active | AID 504775;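 active means mean replicate activation of at least 60% and every replicate at or above 60%; inconclusive means mean or all-replicate condition met, but not both; inactive means mean below 60% and not all replicates reaching 60%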;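 further: 0% = median plate neutral-control signal and 100% = twice that signal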
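Test system: SR-BI-overexpressing, LDLR-lacking CHO cells; Also added: labelled HDL, 10 µg/mL; Measured by: bottom-read cell fluorescence after medium removal, ex 550/em 595 nm; Timing: 3 h uptake period with compound, 37 °C; Buffer or medium: F12, 0.5% BSA, 25 mM HEPES; Doses: single compound concentration, delivered by pin transfer.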
Starred values were filed as active, the others as inactive; u = inconclusive; x = no result shown.

SMILES | SR-BI DiI inh | Vif imaging | C2C12 statin | SR-BI DiI-HDL act
COCC1=C(C(=O)OC(C)OC(=O)OC(C)C)N2C(=O)[C@@H](NC(=O)/C(=N\OC)c3csc(N)n3)[C@H]2SC1 (some centres not stated) | 87.8* | -4.2 | -0.9 | -87.8
CO[C@@H]1CN(C)C(=O)c2ccc(NC(=O)c3ccc4c(c3)OCO4)cc2OC[C@H](C)N(CCC(F)(F)F)C[C@@H]1C | x | x | 35.3 | x
CC(=O)N(CCC1(C(C)C)CCOC(C)(C)C1)Cc1ccco1 (configuration not stated) | 8.1 | -3.1 | 0.4 | -3.4
Cc1ccc(C(=O)N/C(=C\c2sccc2C)C(=O)NCc2ccco2)cc1 | -4.0 | 50.9* | -3.2 | 4.0
Cc1ccc(S(=O)(=O)Nc2ccc3c(c2)CC(=O)N([C@@H](C)CO)C[C@H](C)[C@H](CN(C)Cc2ccc(-c4ccccc4)cc2)O3)cc1 | x | x | 15.6 | x
Cc1ccc(S(=O)(=O)N2CCN(C(=O)c3n[nH]c(=O)c4ccccc34)CC2)c(C)c1 | 4.6 | 52.6* | 0.8 | -4.6
Cc1nn(-c2ccccc2)c2c1C(c1ccc(O)c(O)c1)N1C(=N2)C(Nc2ccccc2)=Nc2ccccc21 (configuration not stated) | 17.1 | 10.7 | 5.2 | -17.1
N=c1oc2ccccc2cc1-c1nc2ccccc2c(=O)[nH]1 | -7.4 | 3.0 | 92.5* | 7.4
C[C@@H]1CN([C@H](C)CO)C(=O)Cc2cc(NC(=O)Nc3cccc4ccccc34)ccc2O[C@H]1CN(C)Cc1ccccc1 | x | x | 73.2* | x
CCc1ccccc1OCC(=O)Nc1ccc(N2CCCC2)cc1C | 68.6 | -4.0 | -100.1 | -68.6
Cc1ccc(Oc2nnc(-c3ccccc3)c3ccccc23)cc1 | 29.7 | 0.6 | 11.0 | -29.7
Cc1cc(C)cc(NC(=O)CCn2c(=O)c3cccn3c3ccccc32)c1 | 81.2* | -2.4 | -10.8 | -81.2
COc1ccc(-c2oc(/N=C/N3CCOCC3)c(C#N)c2-c2ccc(OC)cc2)cc1 | 72.2* | -1.4 | 12.3 | -72.2
COCC(=O)Nc1ccc2c(c1)C(=O)N(C)C[C@@H](OC)[C@@H](C)CN(C)[C@@H](C)CO2 | x | x | -33.2 | x
COc1ccc(C(=O)Nc2cccc(/C(C)=N/NC(=O)c3ccc([N+](=O)[O-])c(C)c3)c2)cc1OC | 86.1* | 5.2 | -5.1 | -86.1
C[C@@H]1CN([C@@H](C)CO)C(=O)c2cc(NC(=O)Nc3ccc4c(c3)OCO4)ccc2O[C@@H](C)CCCCO[C@H]1CN(C)C(=O)Nc1cccc2ccccc12 | x | x | 8.2 | x
C[C@H](CO)N1C[C@H](C)[C@H](CN(C)Cc2ccc(F)cc2)OCc2ccccc2-c2ccccc2C1=O | x | x | -13.3 | x
COCCN(C(=O)CCC(=O)Nc1nccs1)C(C(=O)NC(C)(C)C)c1ccc(C)cc1 (configuration not stated) | 18.1 | 84.2* | 19.2 | -18.1
CN(C)N1C(=O)CC(C)(c2ccc([N+](=O)[O-])cc2)C1=O (configuration not stated) | -7.1 | 34.0 | 114.1* | 7.1
O=C(NC1Cc2ccccc2C1)[C@@H]1[C@@H](CO)[C@@H]2Cn3c(cccc3=O)[C@H]1N2Cc1ccccc1F | x | x | 1.5 | x
CCCCCc1c(O)nc(SCC(=O)NCC2CCCO2)[nH]c1=O (configuration not stated) | -20.7 | u | -4.5 | 20.7
CC1C(=O)C(C)C(c2cc(Br)ccc2O)NC1c1cc(Br)ccc1O (configuration not stated) | 82.6* | -1.8 | -19.3 | -82.6
O=C(C[C@@H]1CC[C@H](NS(=O)(=O)c2ccccc2)[C@@H](CO)O1)NCc1ccccc1F | x | x | 2.4 | x
Cc1cccc(C(=O)c2c(N)sc3c2CCCC3)c1 | 64.6 | 0.8 | x | -64.6
Cc1cc(C)n(C(=O)c2ccc(C)c(S(=O)(=O)N3CCCC3)c2)n1 | 16.2 | 0.1 | 94.7* | -16.2
SMILES | SR-BI DiI inh | Vif imaging | C2C12 statin | SR-BI DiI-HDL act
COc1ccc(CN2CC(C(=O)NCCCN3CCCCCC3)CC2=O)cc1 (configuration not stated) | -1.1 | -21.5 | -14.6 | 1.1
CCOc1ccc2nc(NS(=O)(=O)Cc3ccccc3)sc2c1 | -32.3 | 106.1* | -86.6 | 32.3
C[C@@H]1CN([C@H](C)CO)C(=O)c2cc(NS(=O)(=O)c3ccc(Cl)cc3)ccc2O[C@@H]1CN(C)C(=O)Nc1ccccc1 | x | x | 82.3* | x
C=CCCCCCCCCc1nc(=S)[nH][nH]1 | 6.8 | -10.1 | 148.1* | -6.8
CC1CCCN(C(=O)c2sc3cc([N+](=O)[O-])ccc3c2Cl)C1 (configuration not stated) | 17.8 | -6.2 | 65.8* | -17.8
COc1ccc(C(=O)OCc2cc(=O)oc3c(C)c(C)ccc23)cc1S(=O)(=O)N1CCOCC1 | x | x | 9.5 | x
CCN1CCN(c2nc3sc4c(c3c3ncnn23)CC(C)CC4)CC1 (configuration not stated) | -4.5 | 11.2 | 126.2* | 4.5
CCNC(=O)C[C@H]1CC[C@@H]2[C@H](COC[C@H](O)CN2S(=O)(=O)c2ccccc2F)O1 | x | x | 3.8 | x
COCC(=O)N(C)C[C@@H]1Oc2ncc(C#CC(C)(C)O)cc2C(=O)N([C@H](C)CO)C[C@@H]1C | x | x | -4.1 | x
COc1ccc(-c2cnc3c(c2)C(=O)N([C@@H](C)CO)C[C@H](C)[C@H](CN(C)C(=O)C2CCCCC2)O3)cc1 | x | x | 18.2 | x
CC(=O)c1c(C)[nH]c(C(=O)OCC(=O)Nc2ccc(Cl)c(S(=O)(=O)N(C)C)c2)c1C | x | -6.4 | -10.8 | x
O=[N+]([O-])c1cc(-c2ccc(/C=N\n3cnnc3)o2)cc([N+](=O)[O-])c1 | 2.1 | 120.5* | 18.0 | -2.1
C=CCOc1c(Br)cc(/C=C2\SC(=Nc3ccccc3)NC2=O)cc1OC | 72.0* | -5.2 | 24.8 | -72.0
C/C=C/c1ccc2c(c1)[C@@H]1[C@@H](CCN1C(=O)Cc1ccncc1)[C@@H](CO)N2C | x | x | -14.4 | x
COc1ccc(N2CCN(C(c3cc4cc(C)ccc4[nH]c3=O)c3nnnn3Cc3ccccc3)CC2)cc1 (configuration not stated) | 6.9 | -3.3 | 75.0* | -6.9
O=C(C[C@H]1CC[C@@H]2[C@H](COC[C@H](O)CN2CCc2ccccc2)O1)NCc1ccc(F)cc1 | x | x | -15.5 | x
C[C@@H]1CN([C@H](C)CO)C(=O)c2cccc(NS(C)(=O)=O)c2O[C@H]1CN(C)Cc1ccc(C(=O)O)cc1 | x | x | 3.4 | x
Cc1cccc(C(=O)c2c(N)sc3c2CCC(C)C3)c1 (configuration not stated) | 73.2* | -1.6 | x | -73.2
Cc1nc(NC(=O)c2ccco2)sc1-c1csc(Nc2ccc(Cl)cc2)n1 | 84.5* | x | -23.7 | -84.5
CCn1c(SCC(=O)NCC2CCCO2)nnc1-c1ccc(Cl)cc1 (configuration not stated) | -3.7 | 53.5* | -7.9 | 3.7
COc1ccc(/C=C2\SC(=S)N(CCCC(=O)NNC(=O)c3ccccc3O)C2=O)cc1 | 109.6* | 24.5 | -4.0 | -109.6
C[C@H](CO)N1C[C@H](C)[C@H](CN(C)Cc2ccc(C(=O)O)cc2)Oc2ccc(NC(=O)CCC(F)(F)F)cc2CC1=O | x | x | -11.2 | x
Cc1cc(/C=N/NC(=O)c2cccc([N+](=O)[O-])c2)c(C)n1-c1ccc(Cl)cc1Cl | 88.9* | -5.1 | x | -88.9
CC(Sc1nncn1C)C(=O)Nc1ccc(Cl)cn1 (configuration not stated) | -16.2 | 3.4 | x | 16.2
CC(C)CC(OC(=O)c1cccs1)C(=O)NCc1ccco1 (configuration not stated) | -15.9 | 3.4 | -3.8 | 15.9
